The source made the active and inactive calls. No cut-off for these calls is given here.

What is called IC50 is the concentration that gives 50% inhibition.

Data set [1] deals with T1, Transthyretin (Homo sapiens, UniProt P02766). The data set can be described thus: Inhibition of wild type TTR amyloidogenesis assessed as fibril formation at […] after 72 hrs at pH 4.4 by spectrophotometry relative to untreated control. Further details: scale not given: the % may be the effect or the level left.
For data set [2], the system named is Transthyretin (Homo sapiens), P02766 [V50M]. In words: Inhibition of TTR V30M mutant amyloidogenesis assessed as fibril formation at […] after 72 hrs at pH 4.4 by spectrophotometry relative to untreated control. Further details: scale not given: the % may be the effect or the level left.
In data set [3] the target is T1, Transthyretin. In words: Inhibition of wild type TTR amyloidogenesis assessed as fibril formation at 7.2 uM after 72 hrs at pH 4.4 by spectrophotometry relative to untreated control. Details: scale not given: the % may be the effect or the level left.
Data set [4] deals with Transthyretin (Homo sapiens), P02766 [V50M]. In words: Inhibition of TTR V30M mutant amyloidogenesis assessed as fibril formation at 7.2 uM after 72 hrs at pH 4.4 by spectrophotometry relative to untreated control. Further details: scale not given: the % may be the effect or the level left.
The target of data set [5] is T1, Transthyretin. The data set can be described thus: Inhibition of wild type TTR amyloidogenesis assessed as inhibition of fibril formation after 72 hrs at pH 4.4 by spectrophotometry relative to untreated control.
Data set [6] deals with T1, Transthyretin. In words: Binding affinity to wild type TTR in human plasma assessed as covalent modification of TTR subunit after 18 hrs by RP-HPLC analysis. In kind it is cell-free.
The target in data set [7] is T1, Transthyretin. The data set can be described thus: Binding affinity to wild type TTR tetramer in human plasma assessed as covalent chemoselective amide bond formation with Lys15 residue of TTR subunit at 7.2 uM after 18 hrs by RP-HPLC analysis. Format: cell-free.
For a further data set, the species on record is Homo sapiens. The data set can be described thus: Binding affinity to TTR K15A mutant tetramer in human plasma assessed as covalent chemoselective amide bond formation with residue-15 of TTR subunit at 7.2 uM after 18 hrs by RP-HPLC analysis. Format: cell-free.
The target in data set [8] is T1, Transthyretin. The data set can be described thus: Stabilization of wild-type TTR tetramer assessed as time needed for 95% TTR-compound conjugate formation by C18-RP-HPLC.
Data set [9] addresses T1, Transthyretin. In words: Stabilization of wild-type TTR tetramer assessed as rate of TTR-compound conjugate formation by C18-RP-HPLC.
The target in data set [10] is T1, Transthyretin. In words: Binding affinity to TTR in human plasma at 10.8 uM after 24 hrs RP-HPLC analysis. In kind it is cell-free.
Data set [11] concerns the target T1, Transthyretin. The data set can be described thus: Binding affinity to wild type TTR assessed as induction of benzoylation at Lys15 residue of TTR subunit by LC-MS method.
The nature of data set [12]: Toxicity in human IMR32 cells assessed as reduction of cell viability after 24 hrs by resazurin reduction assay. In kind it is cell-based. To be noted: imr-32, 24 h. Put shortly: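 IMR-32 cells (6,000/well, overnight) were exposed 24 h at 37 °C to compound preincubated 18 h at 37 °C in HBSS without TTR, diluted 1:1 in supplemented Opti-MEM. Viability was read by resazurin fluorescence (Ex/Em 530/590, 1 h), as % of vehicle-treated cells after blank subtraction.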

Data set [13] has as its target T1, Transthyretin. The data set can be described thus: Inhibition of wild type TTR amyloidogenesis assessed as fibril formation at 1.8 to 2.7 uM after 120 hrs at pH 4.4 by spectrophotometry relative to untreated control.
Data set [14] concerns the target T1, Transthyretin. In words: Noncovalent binding affinity to wild type TTR T4 site assessed as fibril formation at 7.2 uM after 72 hrs at pH 4.4 by RP-HPLC analysis.
Data set [15] concerns the target T1, Transthyretin. The data set can be described thus: Noncovalent binding affinity to TTR K15A mutant T4 site assessed as fibril formation at 7.2 uM after 72 hrs at pH 4.4 by RP-HPLC analysis.
The target of data set [16] is T1, Transthyretin. The data set can be described thus: Inhibition of wild type TTR induced cytotoxicity in human IMR32 cells assessed as cell viability after 24 hrs by resazurin reduction assay. To be noted: IMR-32. Format: cell-based. The procedure, abridged:
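IMR-32 neuroblastoma cells were seeded at 6,000/well in Opti-MEM with 5% FBS and grown overnight. Cold-purified WT-TTR in HBSS was preincubated 18 h at 37 °C with compound, then diluted 1:1 in supplemented Opti-MEM onto cells. After 24 h at 37 °C, resazurin was added and fluorescence read (Ex/Em 530/590) after 1 h. Results are % of vehicle, blank-subtracted, mean ± SE of 2 experiments, at least triplicate.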
(Resazurin is reduced to fluorescent resorufin, in cell work by metabolically active cells.)

In data set [17] the target is T1, Transthyretin. In words: Binding affinity to wild-type TTR assessed as nonchemoselective conjugation of TTR after 18 hrs by C18-RP-HPLC.
A short description of data set [18]: Binding affinity to TTR K15A mutant assessed as nonchemoselective conjugation of TTR after 18 hrs by C18-RP-HPLC.

Take `Cc1cc(/C=C/c2cccc(C(=O)Oc3ccccc3[N+](=O)[O-])c2)cc(C)c1O`: the Activity at Transthyretin [1] came to 21%; in [2], 33%; at Transthyretin [3], 4%; in data set [4], 3%; on Transthyretin [6], 49%. Besides, on Transthyretin [5], the IC50 is 2.26 µM. Besides, the inhibition result at Transthyretin [5] is “Dose-dependent effect”. Also, the outcome on Transthyretin [7], on Transthyretin [10] and on Transthyretin [11] was Active. In addition, in the data set filed under Homo sapiens, the outcome was inactive. Besides, the TIME at Transthyretin [8] worked out at 0.983 h. Further, on Transthyretin [9], the T1/2 was found to be 5 min.

As for `Cc1cc(/C=C/c2ccccc2)cc(C)c1O`, the inhibition entry on Transthyretin [5] and at Transthyretin [16] was “Dose-dependent effect” in each case. The Activity entry in data set [12] is reported as “Non-toxic”. In addition, on Transthyretin [13], the inhibition result is “Active”. The outcome at Transthyretin [14] and at Transthyretin [15] was Active.

Consider `Cc1cc(/C=C/c2cccc(C(=O)Sc3ccccc3)c2)cc(C)c1O`, for which the Activity on Transthyretin [1] is 16%; in [2] it was 34%; on Transthyretin [3], 2%; in data set [4] it was 3%; on Transthyretin [6], 48%; in [12], “Non-toxic”. The inhibition result on Transthyretin [5] and on Transthyretin [16] was “Dose-dependent effect” throughout. For the same compound, the outcome at Transthyretin [7], at Transthyretin [10] and on Transthyretin [11] was Active. Besides, the result in the data set filed under Homo sapiens was inactive. In addition, the TIME at Transthyretin [8] was determined as 1.35 h. Besides, the T1/2 on Transthyretin [9] was 15 min.

`Cc1cc(/C=C/c2cccc(C(=O)Oc3ccc(F)cc3)c2)cc(C)c1O`: the outcome in the data set filed under Homo sapiens was inactive. Also, on Transthyretin [8], the TIME came to 21.9 h. In data set [12], the Activity result is on record as “Non-toxic”.

With `Cc1cc(/C=C/c2ccc(C(=O)Sc3ccccc3)cc2)cc(C)c1O`, the outcome on Transthyretin [17] was Active.

In the case of `Cc1cc(/C=C/c2cccc(C(=O)O)c2)cc(C)c1O`, the IC50 on Transthyretin [5] was 3.07 µM. The inhibition entry on Transthyretin [5] and at Transthyretin [16] was “Dose-dependent effect” in each case. Besides, in data set [12], the Activity result is on record as “Non-toxic”. Moreover, the inhibition entry at Transthyretin [13] is “Active”. Also, the outcome at Transthyretin [14] and at Transthyretin [15] was Active.

In the case of `Cc1cc(/C=C/c2ccc(C(=O)Oc3ccccc3[N+](=O)[O-])cc2)cc(C)c1O`, the result (on Transthyretin [17]; in data set [18]) was Active.

With `O=C(Sc1ccccc1)c1cccc(/C=C/c2cc(Br)c(O)c(Br)c2)c1`, the Activity on Transthyretin [1] is 12%; in [2], 17%; on Transthyretin [3] it was 2%; in data set [4] it was 3%; at Transthyretin [6], 36%. In addition, the inhibition result on Transthyretin [5] was “Dose-dependent effect”. In addition, the result on Transthyretin [7], on Transthyretin [10] and on Transthyretin [11] was Active. In the data set filed under Homo sapiens, the outcome was inactive. The TIME on Transthyretin [8] amounted to 21.2 h.

Consider `Cc1cc(/C=C/c2ccc(C(=O)Oc3ccc(F)cc3)cc2)cc(C)c1O`, for which, on Transthyretin [17], the result was Active.

The record behind these values is ChEMBL document CHEMBL1212806, “Chemoselective small molecules that covalently modify one lysine in a non-enzyme protein in plasma” (Nat Chem Biol, 2010).
